Results of several laboratories.
Lines come from different studies, so protocols differ. In brackets after ≈: the same amount, converted by molar mass.

CCN1CCc2c(sc(NC(=O)c3cc(C(F)(F)F)cc(C(F)(F)F)c3)c2C(=O)NCc2ccc(C)cc2)C1  MIC (Mycobacterium tuberculosis; microbial growth, resazurin; H37RV): 350 µM (≈ 199 µg/mL)
c1ccc(C2CCN(c3nc(-c4cnn5cccnc45)nc4ccccc34)C2)nc1 (stereo not shown)  IC50 (Trypanosoma cruzi; parasite growth, imaging; U2OS; intracellular, amastigote): 1.11 µM
COc1ccc(NCC(=O)Nc2c(C#N)sc(Nc3ccccc3)c2C(=O)Nc2ccc(OC)cc2)cc1  viability (HepG2; cell growth or viability, SRB; 10 nM, 48 h): 91.1%
OC1(c2ccccc2)CCN(c2nc(-c3ccccn3)nc3ccccc23)C1 (stereo not shown)  IC50 (Trypanosoma cruzi; parasite growth, imaging; U2OS; intracellular, amastigote): 3.51 µM
CCOC(=O)c1ccc(-n2c(C)cc(/C=C/c3ccc(OC)cc3)c(C#N)c2=O)cc1  viability (HepG2; cell growth or viability, MTT; 6.25 µM, 24 h): 96%
COc1ccc(NC(=O)c2c(Nc3ccccc3)sc(C(=O)NN=Cc3ccc(C)cc3)c2NC(C)=O)cc1  viability (HepG2; cell growth or viability, SRB; 10 µM, 48 h): 68.2%
CCOC(=O)c1ccc(-n2c(C)cc(C)c(C#N)c2=O)cc1  viability (HepG2; cell growth or viability, MTT; 1.56 µM, 24 h): 100%
Cc1ccc(CNC(=O)c2c(N)sc3c2CCCC3)cc1  MIC (Mycobacterium tuberculosis; microbial growth, resazurin; H37RV): 333 µM (≈ 100 µg/mL)
COc1ccc(NC(=O)c2c(Nc3ccccc3)sc(C#N)c2NC(=O)CNc2ccc(Cl)cc2)cc1  viability (HepG2; cell growth or viability, SRB; 10 nM, 48 h): 86.1%
N#Cc1ccccc1-c1nc(N2CCC(c3ccccn3)C2)c2ccccc2n1 (stereo not shown)  IC50 (Trypanosoma cruzi; parasite growth, imaging; U2OS; intracellular, amastigote): 5.86 µM
CCN1CCc2c(sc(N)c2C(=O)NCc2ccccc2)C1  MIC (Mycobacterium tuberculosis; microbial growth, resazurin; H37RV): > 300 µM
Fc1cccc(F)c1-c1nc(N2CCC(c3ccccn3)C2)c2ccccc2n1 (stereo not shown)  IC50 (Trypanosoma cruzi; parasite growth, imaging; U2OS; intracellular, amastigote): 9.7 µM
CCN1CCc2c(sc(N)c2C(=O)NCc2ccc(C)cc2)C1  MIC (Mycobacterium tuberculosis; microbial growth, resazurin; H37RV): > 300 µM
